Bioassay records deposited in PubChem by Broad Institute.
Shown are actives, neighbours in structure and some others; about 4.4% of the full set was active somewhere.
T cruzi repl: inhibitors of intracellular T. cruzi growth, primary screen, luminescence, NIH3T3 host cells; T. cruzi beta-gal in NIH3T3, 90 h; inhibition, % (no concentration beside the values); actives 1.4% (n = 300,000);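 active = mean inhibition across valid replicates above about 55%, limit read from the data; inconclusive = mean below that limit but half or more replicates reach it; inactive = mean below it, under half of replicates reach it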;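 also: signal also drops with host cell toxicity which is not excluded here; 0% = plate median of DMSO wells and 100% = zero luminescence signal; higher percent means less beta-gal luminescence so fewer parasites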
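Material: NIH/3T3 host cells with β-galactosidase reporter T. cruzi; Input: 5,000 host fibroblasts per well; Medium: DMEM, 2% fetal bovine serum; Compound: 50 nL DMSO compound solution per well; Schedule: 3 h host attachment, then at least 90 h co-culture; Detection: luminescent β-galactosidase signal after 60 min lysis.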
HSF1 inhib: HSF1 inhibitors in luciferase reporter cells, primary screen, cell-based, NIH3T3, luminescence; NIH3T3-HGL HSE-luciferase, MG132-induced, luminescence 8 h; active compounds read low; actives 0.77% (n = 300,000); AID 2098, 2009; activity change, negative = inhibition, % at 7.5 µM (by protocol);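 active = more than half of replicate wells show activity change below -50%, luminescence cut by over half; inconclusive = some wells, but at most half, below -50%; inactive = no replicate well below -50%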;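 also: luciferase reports HSF-1 transcriptional activity via heat shock element; 0% = median of DMSO wells and -100% = zero luminescence signal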
HIF act: HIF pathway transcriptional activators, primary screen, cell-based, U2OS HRE-luciferase, luminescence; activation, % at 7.5 µM (by protocol); U2OS HRE-luciferase reporter; normalized: DMSO 0%, desferrioxamine 100%; AID 1910, 2009; actives 0.32% (n = 300,000);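 active = mean activation of at least 10% of the iron chelator positive control signal, with at least half of replicates also reaching 10%; inconclusive = mean and replicate majority disagree about reaching 10%; inactive = mean and most replicates under 10%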
HSF-1 act: HSF-1 activators, primary screen, NIH3T3-HGL cells, MG132 stress, luminescence, single point; actives 1.7% (n = 300,000); activation, % at 9 µM; NIH3T3-HGL HSF-1 luciferase reporter, 8 h; 100% = twice DMSO control signal;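 active = mean replicate activation of at least 50% with a set share of replicates each reaching 50%; inconclusive = only one of those two conditions met; inactive = mean below 50% and too few replicates reaching it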;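 also: 0% = median of the neutral control wells and 100% = twice that signal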
Calb FLC: C. albicans growth inhibition with fluconazole, primary screen, CaCi-2 strain, Alamar Blue fluorescence; C. albicans CaCi-2 + fluconazole, 48 h; growth inhibition, % (test concentration not listed); actives 0.57% (n = 300,000); AID 1979, 2009;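 active = growth inhibition above about 58% in most replicates, limit read from the data, passing the limit was not always enough; inconclusive = exactly half the replicates above a set limit; inactive = most replicates below a set limit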;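 also: all wells also contain fluconazole at 8 µg/ml as a sub-toxic cotreatment; 0% = median of DMSO wells and 100% = median of geldanamycin control wells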
* marks the source's active call; other numbers are inactive results; ? = inconclusive; nt = no result shown.

SMILES	T cruzi repl	HSF1 inhib	HIF act	HSF-1 act	Calb FLC
O=c1[nH]cnc2scc(-c3ccc(-c4ccccc4)cc3)c12	-18	14	1	58*	3
CCOC(=O)c1cc2nc(-c3ccco3)cc(C(F)(F)F)n2n1	-6	-89*	0	-92	2
CC(C)=C1C2CCC1C1C(=O)N(c3nc(-c4ccccc4)c(C)s3)C(=O)C21 (stereo unspecified)	-9	20	0	74*	?
N#C/C(=C/c1cccs1)c1ccccn1	-8	9	4	31	3
Fc1ccc(OCc2nc(-c3cccs3)no2)cc1	-13	31	2	65*	-27
COC(=O)C1C(=O)OC(C)(C)C1C(C)C(=O)c1ccc(C)cc1C (stereo unspecified)	-2	3	0	9	-30
Cc1ccc2nc(N(CCCN(C)C)C(=O)c3ccc4c(c3)CCCC4)sc2c1	44	-13	-2	-4	2
O=[N+]([O-])c1ccc(/C=[N+](\[O-])CCO)o1	59*	8	-1	0	58
CCOCCCn1c(=S)[nH]c2cc(C(=O)NCC(OC)OC)ccc2c1=O	-5	-1	0	-4	-5
CCOC(=O)C1=C(CNCCc2ccc(Cl)cc2)NC(=O)NC1c1ccc2c(c1)OCO2 (stereo unspecified)	57*	14	0	39	-7
COc1ccc(NC(=O)NC(=O)c2cc(OCC(F)(F)F)ccc2OCC(F)(F)F)cc1	22	-5	0	-3	1
CCN(CC1CCCN(CCc2cccc(OC)c2)C1)C(=O)c1ccoc1C (stereo unspecified)	51	-6	0	-15	-1
Cc1cc(Cl)c(C(=O)Nc2cccc(C(F)(F)F)c2)c(C)n1	30	27	0	39	-25
COc1cccc2[nH]c3c(N4CC(C)CC(C)C4)ncnc3c12 (stereo unspecified)	57*	6	0	20	28
CCn1cc(CNC(=O)c2ccc3nc(Cc4ccc(OC)cc4)oc3c2)cn1	-26	7	1	-1	5
c1coc(C2Nc3ccccc3C3OCCC23)c1 (stereo unspecified)	-17	3	1	-12	3
Cc1nc2ccccc2c2oc(C(=O)NCCCN3CCCC(C)C3)cc12 (stereo unspecified)	15	2	0	-4	1
Cc1ccc2c(Cn3ccnc3)cc(=O)oc2c1C	1	-6	-10	-11	7
CCC(C)(C)n1nnnc1C(c1ccncc1)N1CCC(Cc2ccccc2)CC1 (stereo unspecified)	65*	11	-1	5	-12
Cc1ccc(C(=O)CCC(=O)N2CCN(c3ccccc3O)CC2)cc1	-1	4	-21	1	12
CCc1ccc(CNC(=O)C2CCN(S(=O)(=O)N3CCC(C)CC3)CC2)cc1	-9	2	0	2	-6
O=C(N/N=C/c1cc([N+](=O)[O-])ccc1O)c1cccc2ccccc12	55*	8	11*	15	39
CCOC(=O)c1c(NC(=O)c2ccco2)n(C2CCCCC2)c2nc3ccccc3nc12	?	50	1	78*	21
CNC(=O)NC(=S)NC(=O)c1ccccc1Cl	0	-76*	-1	-80	5
CC(C)N(Cc1nc(-c2ccccc2)no1)C(=O)CN(C)S(=O)(=O)c1ccc(Br)cc1	-9	-3	0	3	-9
CC(/C=C1\SC(=S)N(CCCC(=O)Nc2ccc(C(=O)O)cc2)C1=O)=C\c1ccccc1	-7	11	1	61*	0
O=C(Nc1cccc(NC(=O)c2ccc(-c3cccc(Br)c3)o2)c1)c1ccco1	55*	-8	2	16	10
Cc1nn(C(C)C)c(C)c1CN1CCCC(CCC(=O)NCc2ccccc2F)C1 (stereo unspecified)	58*	-7	0	5	-17
